This is an account of results in paper PMC3059335 (Investigational New Drugs, 2010).

Broadly, the IC50 is the concentration needed to halve the response being measured.

The nature of data set [1]: pharmacokinetics of continuous infusion cilengitide. The class given is in vivo, human. Summed up:
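Test compound given as fixed-dose continuous IV infusion (1–40 mg/hr) via venous access port, diluted in 0.9% NaCl or 5% dextrose; bag changed weekly. Heparinised blood (10 mL) taken day 1 pre-dose and 2 h post-start, then weekly for 4 weeks before and 2 h after bag change. Plasma frozen at −80°C, run in duplicate by HPLC-MS/MS. Steady-state concentration, Vss and clearance reported as mean and SD; Vd assumes 4-h half-life.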

In data set [2] the test system is patients with solid tumors. As to the kind of experiment: toxicity monitoring of continuous infusion cilengitide. The data set is classed as in vivo.
In data set [3] the test system is patients with solid tumors. Kind of data set: tumor response, radiographic tumor assessment every 8 weeks. The data set is classed as in vivo, human. The method, boiled down: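 Patients received continuous IV infusion at fixed dose levels of 1, 2, 4, 8, 12, 18, 27 or 40 mg/hr, with the infusion bag replaced weekly; 4-week cycles without a break. Tumors assessed every 8 weeks (every two cycles). Patients with DLT continued at the next lower dose if toxicities had resolved to grade ≤1 and disease had not progressed.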

Data set [4] relates to αvβ3 and αvβ5-mediated cell adhesion. The settings on record: read-out: IC50, inhibition of αvβ3 and αvβ5-mediated cell adhesion; cited from earlier work.
For data set [5] the following is noted: human, cited from earlier work.
Data set [6] relates to patients with advanced solid tumours. As to conditions: phase I testing of doses up to 2400 mg/m^2 twice weekly; cited from earlier work.

As for `CC(C)[C@H]1C(=O)N[C@@H](CCCNC(=N)N)C(=O)NCC(=O)N[C@@H](CC(=O)O)C(=O)N[C@H](Cc2ccccc2)C(=O)N1C` [cilengitide], the “cilengitide clearance, range calculated in our study” value in data set [1] (continuous infusion 1-40 mg/hr, range across dose levels) was 55 – 88 mL/min/m^2. In addition, in data set [1] (continuous infusion, weekly sampling in cycle 1), the “accumulation of cilengitide in the plasma over time” value is “no evidence of accumulation”. Further, the “maximum tolerated dose (MTD)” value in data set [2] (continuous infusion, doses up to 40 mg/hr) is “not reached”. In addition, the treatment-related hypertension result in data set [2] (in vivo) was “did not occur in any patients”. The compound also yielded a maximum feasible dose in data set [2] (in vivo, iv) of 40 mg/h. For the same compound, the objective responses entry in data set [3] (17 of the 35 patients assessed at the end of cycle 2) is reported as “No objective responses were observed”. Further, the “relationship between dose level or steady state concentration (Css) and change in tumor size after two cycles” value in data set [3] (data not shown) is listed as “no significant relationship”. Moreover, the “median duration of stable disease” value in data set [3] (two patients, cycle = 4 weeks) turned out to be 3.5 cycles. The IC50 in data set [4] was about 1 µM. Further, in data set [5] (in vivo), the clearance is on record as 34-66 mL/min/m^2 and the plasma half-life was 3 to 5 h. For the same compound, the “metabolism, drug accumulation, or enterohepatic circulation” value in data set [5] (intermittent dosing) was “no evidence of metabolism, drug accumulation, or enterohepatic circulation”. Further, in data set [6], the maximally tolerated dose result is “not reached”.
